Sampled rows, rich in hits. Any-hit rate of the full collection: about 1.8%.
STAT3 activator: IL-6 driven STAT3 reporter potentiators, primary screen, U3A cells, luciferase, luminescence, MLSCN library; 190,000 tested, 0.91% active; IL-6 STAT3-luciferase reporter; 100% = signal with IL-6 EC80 alone; AID 871, 2007; activation (% of control), % at 5.6 µM;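 active means activation above the screen-wide mean of compound activation plus 3 SD, cut at about 130% in these data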;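 further: 0% = background luminescence of wells with medium and substrate only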
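Material: human STAT1-deficient U3A cells with stable STAT3-luciferase reporter / Probe or stimulus: IL-6 stimulus at 33 ng/mL final / Schedule: 1 h compound pre-exposure, 6 h IL-6 stimulation, 37 °C / Technique: luminescence / Read-out basis: percent of IL-6-only median luminescence / Control set: IL-6-only high control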
STAT3 blocker: IL-6 driven STAT3 reporter inhibitors, primary screen, U3A cells, luciferase, luminescence, MLSCN library; 190,000 tested, 0.89% active; inhibition, % at 5.5 µM; AID 862, 2007; IL-6 STAT3-luciferase reporter; host cell line lacks STAT1;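 active means inhibition above the mean inhibition across all screened compounds plus 3 SD, cut at about 44% in these data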;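 further: 0% = DMSO only wells and 100% = 100 µM nifuroxazide control wells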
TRAIL sens C8: viability loss with TRAIL in NB7+C8 cells, primary screen, TRAIL sensitizer project, cell-based, ATPlite luminescence | inhibition (viability loss, TRAIL sensitization), % at 10 µM | 360,000 tested, 1% active;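 active means compounds causing at least 50% loss of cell viability in the single-dose screen, relative to plate controls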
PPC-1+TRAIL kill: compounds killing PPC-1 cancer cells with TRAIL present, primary screen, TRAIL potentiator project, ATPLite luminescence, uHTS | PPC-1 cells + TRAIL, ATPLite viability luminescence | cell killing (% activity), % at 4 µM or 5 µM | 220,000 tested, 0.41% active | AID 1443, 2008;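 active means cell killing above 50% in the first pass at 4 µM, then a duplicate retest at 5 µM averaging 50% or more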;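 further: plate controls were cells with TRAIL plus DMSO for no effect and medium-only wells lacking cells for full effect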
STAT1 blocker: STAT1 signaling inhibitors, primary screen, cell-based, HTS, luciferase reporter; NIH 3T3 STAT1-luciferase reporter, IFN-gamma, luminescence; inhibition, % at 5.5 µM; 200,000 tested, 0.35% active;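 active means inhibition above a set limit, the mean inhibition across all tested compounds plus 3 SD, cut at about 34% in these data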;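 further: 0% = IFN-gamma with DMSO and 100% = IFN-gamma with 300 µM nifuroxazide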
PPC1 cytotox: cytotoxicity in PPC-1 cells, confirmation, cytotoxicity control for TRAIL apoptosis potentiator project, cell-based, ATP content luminescence | shares compounds with PPC-1+TRAIL kill | cytotoxicity, % at 5 µM | 1,200 tested, 50% active | PPC-1 viability, ATPlite luminescence, overnight | AID 1447, 2008;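 active means reconfirmed compounds whose average cytotoxicity reaches 50% or more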;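 further: 0% = DMSO-treated cells and 100% = wells holding medium but no cells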
Starred values were filed as active, the others as inactive; nt = no result given.

SMILES | STAT3 activator | STAT3 blocker | TRAIL sens C8 | PPC-1+TRAIL kill | STAT1 blocker | PPC1 cytotox
C=CCN1C(=O)C2(OCCCO2)c2cc(C)ccc21 | nt | nt | 3.9 | nt | nt | nt
CCCCCCCCCCn1c2c(c(=N)c3c1CCC3)CCC2 | 38.5 | 78.4* | 78.7* | 56.4* | 25.4 | 53.5*
Cc1nc2ccc(NC(=O)Cc3ccsc3)cc2s1 | 111.7 | -13.7 | 22.4 | 7.5 | -18.0 | 10.2
COc1ccc(/C=C2\SC(=S)N(CCCC(=O)N3CCN(C)CC3)C2=O)cc1 | nt | nt | -13.4 | nt | nt | nt
Cc1ccc(C2(C)NC(=O)N(CC(=O)N(Cc3ccccc3)C(C)(C)C)C2=O)cc1 (stereo not given) | nt | nt | 12.2 | nt | nt | nt
Cc1cc(=O)n2nc(N3CCCC(C(=O)N4CCN(c5ccccc5)CC4)C3)sc2n1 (stereo not given) | 87.1 | 19.6 | 7.6 | 0.8 | -5.6 | 30.8
CCOC(=O)COc1ccc2c3c(c(=O)oc2c1C)CCC3 | 74.8 | 32.9 | 0.7 | 7.6 | 8.8 | 13.8
Nn1c(SCC(=O)NCc2ccc3c(c2)OCO3)nnc1C(F)(F)F | nt | nt | -1.8 | nt | nt | nt
COCCn1nnnc1C(c1cc2ccc(OC)cc2[nH]c1=O)N1CCN(C2CCCCC2)CC1 (stereo not given) | 101.0 | -0.9 | 2.4 | -20.5 | -3.3 | -0.1
COc1ccc(-c2nc(Cn3c(SCc4cccc(F)c4)nc4ccncc43)c(C)o2)cc1OC | 93.8 | 7.8 | 6.1 | 12.1 | 0.8 | nt
O=C(Nc1cccc(-c2ccc(N3CCOCC3)nn2)c1)c1ccccc1 | nt | nt | 36.6 | nt | nt | nt
COc1ccc(-c2nc(Cn3c(SCc4ccc(C)cc4)nc4ccncc43)c(C)o2)cc1OC | 113.8 | -6.9 | 2.6 | 19.9 | -0.7 | 14.0
CCCCCN1C=CC(=C2C(=O)c3ccccc3C2=O)C=C1 | 9.0 | 107.2* | 95.8* | 94.3* | 96.6* | 94.2*
COC(=O)c1sccc1NC(=S)OC | nt | nt | 10.7 | 18.5 | nt | nt
COc1ccc([C@@]2(O)c3c(ccc(CC=C(C)C)c3O)NC(=O)[C@@H]2OC)cc1 | nt | nt | 11.6 | 0.8 | nt | nt
CC(=O)c1nn(-c2ccc(Cl)cc2)cc1C(=O)c1ccccc1 | nt | nt | 12.8 | nt | nt | nt
O=C(CCl)Nc1cc(SCC(O)CO)cc([N+](=O)[O-])c1 (stereo not given) | 20.5 | 98.5* | 2.2 | 47.6 | 53.8* | 50.4*
O=C(Nc1nccs1)c1cn2ccccc2n1 | nt | nt | 39.9 | 61.0* | nt | 59.1*
CN1CCN(C(=O)c2ccc(COc3ccc(C(C)(C)C)cc3)o2)CC1 | 108.0 | -4.4 | 11.1 | 21.7 | -22.4 | 21.9
Cc1cc(C(=O)CSc2nnnn2-c2ccc(O)cc2)c(C)n1Cc1ccc2c(c1)OCO2 | 105.0 | -1.6 | 0.2 | 34.6 | 3.5 | nt
Cc1ccc2nc(-c3ccc(C#N)cc3)c(Cc3cccc(Cl)c3)n2c1 | nt | nt | 9.8 | nt | nt | nt
Cc1cc(=O)[nH]c(SCC(=O)N2CCCCCC2)n1 | 101.7 | 4.4 | 4.0 | 13.8 | -1.5 | 13.1
O=C(COC(=O)Cc1ccc(Cl)c(Cl)c1)Nc1ccc2[nH]c(=O)[nH]c2c1 | nt | nt | -3.3 | nt | nt | nt
c1cnc2nc(-c3ccc4c(c3)OCO4)cn2c1 | 95.0 | 11.1 | 23.4 | 26.3 | -42.2 | nt
O=C(NC1CCCCC1)C(c1ccccc1)N(Cc1ccc2c(c1)OCO2)C(=O)c1cnsn1 (stereo not given) | 108.0 | -7.3 | 15.3 | 1.1 | 2.6 | 8.2
SMILES | STAT3 activator | STAT3 blocker | TRAIL sens C8 | PPC-1+TRAIL kill | STAT1 blocker | PPC1 cytotox
COc1c(C)cc(C(O)c2ncc(-c3ccc(Cl)cc3)[nH]2)cc1C (stereo not given) | nt | nt | 0.2 | nt | nt | nt
CCc1ccn2cc(-c3ccc4c(c3)OCO4)nc2c1 | nt | nt | 92.0* | 92.5* | nt | 91.4*
Cc1ccc(C(=O)O/N=C/c2c(N3CCOCC3)n(C)c3ccccc23)cc1 | 102.1 | 3.2 | -3.4 | 39.6 | -4.5 | 19.3
CCCNC(=O)c1oc2ccc3c(c2c1C)C(=O)CC(C)(C)O3 | 99.1 | 5.5 | 52.0* | 51.6* | -48.5 | 46.9
Cc1cc(/C=N/Nc2nc(N)ncc2[N+](=O)[O-])c(C)n1-c1ccccc1F | nt | nt | nt | 76.4* | nt | 77.4*
CN(C)c1ncnc2c1ncn2C1OC(CO)C(O)C1O (stereo not given) | 67.0 | 43.6* | 69.4* | 43.5 | 61.8* | 44.0
O=C(CN1C(=O)c2ccccc2S1(=O)=O)c1ccc(F)cc1 | nt | nt | 31.2 | -7.1 | nt | nt
O=C(N/N=C/c1c(Cl)[nH]c2ccccc12)c1ccc2c(c1)OCCO2 | nt | nt | 65.9* | 65.0* | nt | 63.9*
Cc1ccc2nc(-c3ccccc3)cn2c1 | 10.5 | 103.2* | 90.3* | 90.3* | 84.5* | 88.5*
NC(=O)c1ccccc1NC(=O)/C=C/c1ccc(Cl)cc1 | 82.0 | 27.8 | 68.0* | 56.5* | -57.6 | 57.0*
CCOC(=O)C1=CCN(S(=O)(=O)c2ccccc2Cl)C1c1cccc(Cl)c1 (stereo not given) | nt | nt | 12.2 | nt | nt | nt
Cc1ccc(C(=O)N/N=C/c2ccc([N+](=O)[O-])s2)cc1 | 35.8 | 76.3* | 23.4 | 38.2 | 80.1* | 35.6
O=C1C(=O)c2ccc(-c3ccccc3)cc2-c2ccccc21 | 84.6 | 21.2 | 93.0* | 96.9* | 6.7 | 97.1*
O=C(NC1CCCCC1)C1c2ccccc2OCC(=O)N1Cc1ccccn1 (stereo not given) | nt | nt | 8.5 | nt | nt | nt
CCN(CC)c1ccc(NC(=S)Nc2ccc(F)cc2)cc1 | 103.8 | -2.3 | 3.5 | 16.1 | 3.7 | 6.5
C/C(=N/NC(=O)c1ccccn1)c1ccc(O)cc1 | nt | nt | 16.1 | 6.9 | nt | nt
CN1C(=O)/C(=C2\SC(N3CCCCCC3)=NC2=O)c2ccccc21 | 113.6 | -16.5 | 50.9* | 58.8* | -29.9 | 49.0
Cc1ccc(CNC(=O)CNS(=O)(=O)c2ccc(Br)s2)cc1 | nt | nt | -4.1 | nt | nt | nt
CC1(C)Cc2nc3sc(C(=O)NCCO)c(N)c3cc2CO1 | 104.1 | -1.8 | -3.7 | 8.0 | -12.2 | 7.7
CCOc1ccc(Oc2ccc(C(F)(F)F)cc2NC(=O)C2=COCCO2)cc1 | nt | nt | 9.4 | nt | nt | nt
COC(=O)c1ccccc1NC(=O)Cn1c(CCC(=O)O)ccc1-c1cccs1 | 103.1 | 4.0 | 7.2 | 6.5 | 2.1 | 14.9
OCCNCC(O)Cn1ccc2ccccc21 (stereo not given) | 102.0 | 1.8 | -0.9 | 7.8 | 5.1 | 6.4
CCCc1cc(=O)[nH]c(SCC(=O)N2CCN(c3ccc(F)cc3)CC2)n1 | 102.7 | 0.5 | -2.6 | 6.8 | -3.2 | 0.5
CCCn1nnnc1NCc1ccccc1OCc1cccs1 | 106.2 | -7.5 | -4.6 | 5.8 | -6.5 | 12.8
CC(=O)Nc1ccc(-c2cn3cc(C)ccc3n2)cc1 | 69.3 | 37.6 | 45.5 | 40.4 | -33.6 | nt
CN(C(=O)c1ccc2c(c1)OCO2)C1(C(=O)NC2CCCC2)CCCCC1 | 96.8 | 10.1 | -6.4 | 5.9 | -1.6 | 2.1
CN(C)S(=O)(=O)c1ccc(C(=O)OCC2CC2(Cl)Cl)cc1 (stereo not given) | nt | nt | -2.9 | nt | nt | nt
Cc1cccc(N=C2NN=C(c3ccc4c(c3)OCCO4)CS2)c1 | 71.9 | 37.3 | 28.7 | 36.0 | -12.8 | 32.8
CCOC(=O)CNc1c(-c2ccc(O)cc2)nc2ccc(Cl)cn12 | 104.6 | 4.6 | 4.1 | -10.1 | -16.9 | -13.5
